Measurements of several laboratories.
Protocols differ between the studies behind these lines.
Medium: plasma

Structure (SMILES) | host | route | dose | notes | measurement | result
C=CC(=O)N1CC2CC(n3nc(-c4ccc(C(=O)Nc5ccccn5)cc4)c4c(N)ncnc43)CC2C1 (centres unmarked) | male Wistar rat | oral | 3 mg/kg | – | AUC(0-t) | 908 ng·h/mL
O=C1N(Cc2ccccc2Cl)c2ccccc2C12NN=C(c1ccccc1)S2 (centres unmarked) | Sprague-Dawley rat | oral | 40 mg/kg | – | AUC | 2820 ng·h/mL
N#Cc1ccc(Nc2nc(N)cc(Oc3c(F)cc(-c4ccc(C#N)cc4)cc3F)n2)cc1 | Sprague-Dawley rat | oral | 5 mg/kg | – | AUC | 100 ng·h/mL
COc1cc2c3c(n(CCCN4CCOCC4)c(=O)c2cc1OC)-c1cc2c(cc1C3=O)OCO2 | female Fischer 344 rat | intravenous | 24 mg/m² | single dose | AUC(0-inf) | 806 ng·h/mL
CC[C@H](C)[C@H](NC(=O)[C@H](Cc1ccccc1)NC(=O)[C@H](CCC(=O)O)NC(=O)[C@H](CCCNC(=N)N)NC(=O)[C@H](C)NC(=O)[C@H](C)NC(=O)[C@H](CCC(N)=O)NC(=O)[C@H](CCC(=O)O)NC(=O)[C@H](CCC(=O)O)NC(=O)[C@H](CC(C)C)NC(=O)[C@H](Cc1ccc(O)cc1)NC(=O)[C@H](CO)NC(=O)[C@H](CO)NC(=O)[C@@H](NC(=O)[C@H](CC(=O)O)NC(=O)[C@H](CO)NC(=O)[C@@H](NC(=O)[C@H](Cc1ccccc1)NC(=O)[C@@H](NC(=O)CNC(=O)[C@H](CCC(=O)O)NC(=O)[C@H](C)NC(=O)CCc1c[nH]cn1)[C@@H](C)O)[C@@H](C)O)C(C)C)C(=O)N[C@@H](C)C(=O)N[C@@H](Cc1c[nH]c2ccccc12)C(=O)N[C@@H](CC(C)C)C(=O)N[C@H](C(=O)N[C@@H](CCCNC(=N)N)C(=O)NCC(=O)N[C@@H](CCCNC(=N)N)C(=O)N[C@@H](CCCCNC(=O)COCCOCCNC(=O)COCCOCCNC(=O)CC[C@H](NC(=O)CCCCCCCCCCCCCCCCC(=O)O)C(=O)O)C(=O)O)C(C)C | rat | subcutaneous | 20 nmol/kg | – | AUC | 1.98 µM·h
CCNC(=O)c1nc(-c2ccc3[nH]c(-c4nc(C)no4)cc3c2)c(C)[nH]1 | Sprague-Dawley rat | intravenous | 1 mg/kg | – | AUC | 2.4 µM·h
CCc1cc(C(=O)NC)c2nccc(N3CCc4c(cc(Cn5ccnc5)cc4-c4cn(C)nc4C(F)(F)F)C3=O)c2c1 | male Sprague-Dawley rat | intravenous | 3 mg/kg | – | AUC(0-inf) | 1280 ng·h/mL
N#Cc1[nH]nnc1-c1cc(Cl)cc(/C=C/c2cccc(C(F)(F)F)c2)c1 | male Sprague-Dawley rat | oral | 10 mg/kg | – | AUC | 16700 ng·h/mL
CCOC(=O)[C@@]12C[C@@H]1[C@@H](n1ccc3c(NC)nc(C#Cc4ccc(Cl)s4)nc31)[C@H](O)[C@@H]2O | male Sprague-Dawley rat | intravenous | 0.5 mg/kg | – | AUC(0-inf) | 31.1 ng·h/mL
N#Cc1[nH]nnc1-c1cccc(-c2cc(F)cc(C(F)(F)F)c2)c1 | male Sprague-Dawley rat | oral | 10 mg/kg | – | AUC | 68200 ng·h/mL
Cc1noc(-c2cc3cc(-c4nc(C(=O)NCc5ccncc5)[nH]c4C)ccc3[nH]2)n1 | Sprague-Dawley rat | intravenous | 1 mg/kg | – | AUC | 3 µM·h
